This is a sample that favours compounds with a hit; in the whole collection about 3.8% have one here.
hERG protect: compounds protecting human hERG from proarrhythmic drug block | 310,000 tested, 0.51% active | CHO-hERG, FluxOR thallium flux, dofetilide IC70 present | Q12809 | activation (rescue from dofetilide block), less the hit threshold, % at 10 µM | AID 1511;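 active = activation above the mean of controls blocked by dofetilide plus 5 SD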;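 note: thallium influx through hERG after potassium depolarization seen as dye fluorescence rise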
Kir21 inh: inhibitors of mouse Kir2.1 inward-rectifier potassium channel. HEK293-Kir2.1, FluxOR thallium flux fluorescence; stronger effect = lower value. AID 1672. B-score at 10 µM. 310,000 tested, 0.85% active. P35561;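 active = fluorescence ratio B-score at or below minus 3 SD of library scores, with starting-brightness B-score within 2 SD, cut at about -4.2 in these data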;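 note: channel flux triggered by added potassium and thallium sulfate stimulus; B-score of peak minus minimum fluorescence over baseline after thallium stimulus; more negative B-score means stronger Kir2.1 block with less thallium influx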
Target sequence (P35561 whole entry, looked up): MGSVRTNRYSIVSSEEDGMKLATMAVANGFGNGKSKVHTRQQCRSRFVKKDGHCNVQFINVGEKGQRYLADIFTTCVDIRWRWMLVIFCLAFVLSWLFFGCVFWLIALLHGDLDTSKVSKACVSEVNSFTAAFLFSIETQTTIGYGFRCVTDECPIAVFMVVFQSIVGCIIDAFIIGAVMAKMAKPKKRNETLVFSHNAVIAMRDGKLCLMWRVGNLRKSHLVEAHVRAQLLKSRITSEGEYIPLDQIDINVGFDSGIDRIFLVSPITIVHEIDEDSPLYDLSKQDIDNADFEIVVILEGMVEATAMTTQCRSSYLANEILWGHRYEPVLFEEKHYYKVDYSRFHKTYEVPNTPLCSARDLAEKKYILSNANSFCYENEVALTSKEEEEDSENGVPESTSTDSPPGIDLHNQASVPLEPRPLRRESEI
KCNK9 inh: blocks the human KCNK9 two-pore domain potassium channel. Q9NPC2. HEK293 KCNK9, FluxOR thallium flux fluorescence; stronger effect = lower value. B-score at 10 µM. 310,000 tested, 1.2% active. AID 488922;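 active = ratio B-score over 3 SD below the library mean, with starting fluorescence within 5 SD of its mean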;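 note: negative B-score means less thallium flux so channel inhibition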
KCNQ1 act: potentiates or activates the human KCNQ1 potassium channel. P51787. CHO-K1 KCNQ1, thallium flux FluxOR fluorescence; stronger effect = higher value. B-score at 10 µM. 310,000 tested, 0.35% active;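 active = fluorescence ratio B-score, a plate-corrected score, at least three library SD, with initial intensity B-score within 5 SD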
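Schedule – 37 °C overnight plating, 90-min dark dye load, 20-min compound pretreatment · System – stable KCNQ1 CHO-K1 line · Probe or stimulus – thallium- and potassium-containing depolarizing buffer · Measured by – kinetic FluxOR fluorescence, 10 s baseline plus 110 s post-stimulus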
KCNQ1 inh: inhibitors of human KCNQ1 potassium channel | CHO-K1 KCNQ1, FluxOR thallium flux fluorescence; stronger effect = higher value | P51787 | B-score at 10 µM | 310,000 tested, 1.3% active;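 active = compounds whose thallium flux B-score, printed positive for inhibition, exceeds three library SD while starting fluorescence stays within three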;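 note: channel opened by potassium depolarization with thallium stimulus after 20 min compound exposure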
KCNK3 block: human KCNK3 channel inhibition, primary screen; B-score at 10 µM; CHO-KCNK3 thallium flux, FluxOR fluorescence; stronger effect = lower value; AID 602410; 340,000 tested, 0.84% active; O14649;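 active = B-score under library mean minus 4 SD, starting fluorescence ratio at most library mean plus 5 SD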;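 note: more negative B-score means stronger inhibition of thallium flux through KCNK3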
KCNQ1 block val: confirmation of human KCNQ1 potassium channel inhibitors; shares compounds with KCNQ1 inh; KCNQ1 cell line, FluxOR thallium flux fluorescence; inhibition, % at 10 µM; 1,600 tested, 93% active;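 active = primary screen active, with duplicate mean exceeding buffer control mean plus 3 SD of buffer wells, cut at about 28% in these data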
CHO Tl flux: activity in parental CHO cells lacking KCNQ1; fluorescence ratio (Tl flux) at 10 µM; shares compounds with KCNQ1 inh; AID 588366; 1,600 tested, 21% active; parental CHO-K1, FluxOR thallium flux fluorescence ratio; stronger effect = lower value; zero means no signal rise above baseline;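 active = mean of duplicate thallium-flux fluorescence ratios in parental host cells more than 5 SD below the buffer control mean, cut at about 0.38 in these data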;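 note: ratio is peak minus minimum fluorescence divided by baseline fluorescence; actives read low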
KCNQ1 ephys val: blocks human KCNQ1 current in automated patch clamp. AID 624120. KCNQ1-CHO cells. shares compounds with KCNQ1 inh. 490 tested, 20% active. calls only at 10 µM;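 active = KCNQ1 current drop exceeding 3 SD of negative control wells, seen in both duplicate runs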;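 note: steady state current during a 2 s step from -80 to +40 mV; negative values mean current inhibition and positive values mean potentiation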
KCNQ2 inh: rat KCNQ2 inhibition in KCNQ1 inhibitor specificity screen; shares compounds with KCNQ1 inh; KCNQ2 cells, FluxOR thallium flux fluorescence; inhibition, % at 10 µM; 1,600 tested, 71% active;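 active = mean percent inhibition of the KCNQ2 thallium signal more than 5 SD above the buffer-only control wells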;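 note: KCNQ2 expressed in CHO cells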
KCNQ1 KCNE1 spec: KCNQ1 inhibitor that also blocks human KCNQ1/KCNE1 channel | shares compounds with KCNQ1 inh | KCNQ1/KCNE1 cells, FluxOR thallium flux fluorescence | inhibition, % at 10 µM | 1,600 tested, 77% active | AID 652147;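 active = mean percent inhibition of duplicate wells above the buffer-only control mean plus 3 SD of those controls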
KCNK9 inh conf: confirmation of human KCNK9 potassium channel inhibitors | shares compounds with KCNK9 inh | HEK293 KCNK9 cells, FluxOR thallium flux fluorescence | inhibition, % at 10 µM | 4,900 tested, 43% active | AID 492992;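 active = thallium signal inhibited by more than 5 SD of the compound-free buffer control wells, on both duplicate plates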
Kir21 sel: mouse Kir2.1 off-target activity of KCNK9 modulators | shares compounds with KCNK9 inh | Kir2.1 cells, FluxOR thallium flux fluorescence | inhibition, % at 10 µM | 4,900 tested, 4% active;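 active = thallium signal drop more than 5 SD beyond the mean of the no-compound control wells, seen in both duplicate plates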;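 note: signal is fluorescence rise after thallium addition divided by baseline fluorescence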
HEK293 Tl ctr: second check of KCNK9 modulator effects in non-induced HEK293 cells. shares compounds with KCNK9 inh. FluxOR thallium flux. inhibition, % at 10 µM. 4,900 tested, 40% active. AID 492997;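 active = thallium signal drop beyond 5 SD of the untreated control mean, on both duplicate plates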
A number is an active result; – = inactive; · = no result shown; + = active, no number.

SMILES | hERG protect | Kir21 inh | KCNK9 inh | KCNQ1 act | KCNQ1 inh | KCNK3 block | KCNQ1 block val | CHO Tl flux | KCNQ2 inh | KCNQ1 KCNE1 spec | KCNK9 inh conf | Kir21 sel | HEK293 Tl ctr | others
CCCn1c(=O)n(C)c(=O)c2c(SCC(=O)NC34CC5CC(CC(C5)C3)C4)nc(CC(C)C)nc21 | – | – | – | – | 8 | – | 136.0 | 0.317 | 88.3% | 148.0% | · | · | ·
Cc1cccc2c1cnn2C(=O)CCC(=O)N1CC(C)CC(C)C1 (stereo not drawn) | – | – | – | – | 11 | – | 25.0 | – | 72.0% | – | – | – | –
CCOC(=O)CSc1nc(C)nc2c1sc1nc(C)c(C(C)=O)c(-c3ccc(OC)cc3)c12 | – | – | -11 | – | – | – | · | · | · | · | 48% | – | 46%
O=C(OCC(=O)N(C1CCCCC1)C1CCCCC1)c1ccccc1O | – | – | -9.4 | – | 7 | – | 116 | – | 124% | 179% | 37% | – | 24% | KCNQ1 ephys val=+
CCC(=O)NNc1ncnc2c1cnn2-c1ccccc1 | – | – | – | – | – | – | · | · | · | · | · | · | ·
Cc1cccc(NC(=O)C2C(c3ccccc3)C2(Cl)Cl)c1 (stereo not drawn) | – | – | – | – | – | – | · | · | · | · | – | – | –
O=C(c1nc2ccc(Cl)cn2c1CNCC[C@@H]1C[C@@H]2C=C[C@H]1C2)N1CCCCCCC1 | – | – | – | – | 9 | – | 97.5 | – | 81.7% | 84.0% | – | – | – | KCNQ1 ephys val=–
CCc1ccc(C(=O)COC(=O)c2n[nH]c3ccccc23)cc1 | – | – | – | – | – | – | · | · | · | · | · | · | ·
c1ccc2c(c1)OCC(CNc1ncnc3sccc13)O2 (stereo not drawn) | – | – | – | – | 12 | – | 106 | – | 97% | 104% | · | · | ·
CCN(CC(=O)NCc1cccs1)C(=O)c1cccc(S(=O)(=O)Nc2ccc(C)cc2)c1 | – | – | – | – | – | – | · | · | · | · | · | · | ·
Cc1nn(-c2ccccc2)c(Cl)c1/C=N/Nc1nc2ccccc2n1C | – | – | – | – | – | – | · | · | · | · | – | – | –
Cc1ccc(-n2nnnc2/C=C\Nc2cc(C)on2)cc1 | – | – | – | – | – | – | · | · | · | · | · | · | ·
CC(=O)NCCC(=O)N1CCCC(N2CCN(c3cccc(Cl)c3)CC2)C1 (stereo not drawn) | – | – | – | – | – | – | · | · | · | · | · | · | ·
CCOC(=O)c1c(-c2ccccc2)csc1NC(=S)N(CC)CC | – | – | -8.16 | – | 7 | – | 126.5 | – | 106.0% | 145.0% | 46.0% | – | 27.5% | KCNQ1 ephys val=–
Cc1nn(Cc2ccccc2)c(Cl)c1C(=O)OCc1nnc(-c2ccc(Cl)cc2)o1 | – | – | – | – | – | – | · | · | · | · | – | – | –
COc1ccc(NC(=O)C2CCN(S(C)(=O)=O)CC2)cc1 | – | – | – | – | – | – | · | · | · | · | · | · | ·
O=C1C=CC(=O)N1c1ccc(OC(F)F)cc1 | · | · | · | · | · | – | · | · | · | · | · | · | ·

Compound activity from PubChem BioAssay.
